# Laboratory results published in ChEMBL document CHEMBL1140862, “Berberine analogues as a novel class of the low-density-lipoprotein receptor up-regulators: synthesis, structure-activity relationships, and cholesterol-lowering efficacy” (J Med Chem, 2009).
# The source made the active and inactive calls. The rule behind the calls is not given here.
# Tests used:
# HepG2 [1] = test: Induction of LDLR mRNA expression in human HepG2 cells after 12 hrs by RT-PCR assay relative to untreated control; type: functional
# Procedure, shortened: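 HepG2 cells kept in RPMI-1640 with 10% FBS, moved 24 h before dosing to 10% LPDS, then at ~80% confluence to RPMI-1640 with 0.5% LPDS plus compound (5.0 µg/mL in table; concentrations as indicated in figure), 12 h, 37 °C. Total RNA reverse-transcribed, TaqMan real-time PCR, comparative CT method with GAPDH reference; fold of untreated cells (=1); mean of three experiments.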
# Bel-7402 = test: Induction of LDLR […] in human Bel7402 cells after 12 hrs by RT-PCR assay relative to control; type: functional, cell-based
# HepG2 [2] = test: Induction of LDLR protein expression in human HepG2 cells at 10 ug/mL after 12 hrs by flow cytometry; type: functional, cell-based
# Procedure, shortened: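 HepG2 cells in LPDS medium treated 12 h with 10 µg/mL compound, detached, fixed in 2% paraformaldehyde at 4 °C overnight, blocked, stained on ice 1 h with rabbit polyclonal anti-LDLR (1:25), then FITC goat anti-rabbit IgG (1:50) 30 min; normal rabbit IgG background control; cell-surface fluorescence by flow cytometry.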
# Rattus norvegicus [3] = test: Reduction of blood cholesterol level in hyperlipidemic Sprague-Dawley rat at 100 mg/kg, po daily twice for 30 days relative to control; type: functional; design: scale not given: the % may be the effect or the level left
# Procedure, shortened: (§1)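 Male Sprague-Dawley rats on HFHC diet 8 weeks, then saline suspension by gavage at 100 (mg/kg)/day, twice daily, 30 days (n = 8; untreated HFHC n = 6; normal-diet controls). Fasted tail-snip blood at end point; total cholesterol and LDL-c by commercial kits; percent reduction versus untreated HFHC control; mean ± SEM.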
# Rattus norvegicus [4] = test: Reduction of blood low density lipoprotein cholesterol level in hyperlipidemic Sprague-Dawley rat at 100 mg/kg, po daily twice for 30 days relative to control; type: functional; design: scale not given: the % may be the effect or the level left; procedure, shortened: as §1
# Rattus norvegicus [5] = test: Reduction of blood cholesterol level in hyperlipidemic Sprague-Dawley rat at 100 mg/kg, po daily twice; type: functional, organism-based; design: dose 100 mg/kg; settings: TDE = time-dependent effect
# Rattus norvegicus [6] = test: Reduction of blood low density lipoprotein cholesterol level in hyperlipidemic Sprague-Dawley rat at 100 mg/kg, po daily twice; type: functional, organism-based; design: dose 100 mg/kg; settings: TDE = time-dependent effect
# Rattus norvegicus [7] = test: Induction of HMG-CoA reductase mRNA expression in hyperlipidemic Sprague-Dawley rat liver at 100 mg/kg, po daily twice for 30 days by RT-PCR; type: functional, organism-based; design: dose 100 mg/kg
# Procedure, shortened: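 Male Sprague-Dawley rats (180 ± 10 g) fed HFHC diet (2% cholesterol, 10% yolk powder, 15% lard, 0.2% sodium cholate) 8 weeks, then gavaged with compound suspended in saline, 100 (mg/kg)/day, twice daily, 30 days (n = 8; untreated n = 6). Liver RNA, TaqMan real-time RT-PCR, comparative CT with GAPDH; fold of untreated HFHC control.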
# Mus musculus [8] = test: Reduction of blood cholesterol level in hyperlipidemic C57BL/6J mouse at 100 mg/kg, po daily twice for 21 days relative to control; type: functional; design: scale not given: the % may be the effect or the level left
# Procedure, shortened: (§2)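 Male C57BL/6J mice fed HFHC diet 8 weeks, then gavaged twice daily (0.2 mL saline suspension) at 100 (mg/kg)/day for 21 days (n = 8; untreated n = 6). Fasted tail-snip blood; total cholesterol and LDL-c by commercial kits relative to untreated control.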
# Mus musculus [9] = test: Reduction of blood low density lipoprotein cholesterol level in hyperlipidemic C57BL/6J mouse at 100 mg/kg, po daily twice for 21 days relative to control; type: functional; design: scale not given: the % may be the effect or the level left; procedure, shortened: as §2
# [10] = Elimination half life in po dosed human; type: ADME, organism-based; settings: in vivo, read-out: beta t1/2 (converted)
Structure (SMILES),fold change (FC) (HepG2 [1]),also measured
CCCc1c2[n+](cc3c(OC)c(OC)ccc13)CCc1cc3c(cc1-2)OCO3.[Cl-],0.9,
COc1cc2c(cc1OC)C[N+]1(Cc3ccccc3)CCc3cc4c(cc3C1C2)OCO4.[Br-] (stereo unspecified),0.9,
CCOC(=O)C[N+]12CCc3cc4c(cc3C1Cc1cc(OC)c(OC)cc1C2)OCO4.[Br-] (stereo unspecified),1,
CC[N+]12CCc3cc4c(cc3C1Cc1cc(OC)c(OC)cc1C2)OCO4.[Br-] (stereo unspecified),0.8,
COc1ccc2c(C)c3[n+](cc2c1OC)CCc1cc2c(cc1-3)OCO2.[Cl-],1.1,
COc1cc2c(cc1O)-c1cc3ccc(OC)c(OC)c3c[n+]1CC2.[I-] [COLUMBAMINE IODIDE],1,
COc1cc2c(cc1OC)C[N+]1(C)CCc3cc4c(cc3C1C2)OCO4.[I-] (stereo unspecified),0.9,
CCCOc1cc2c(cc1OCCC)-c1cc3ccc(OC)c(OC)c3c[n+]1CC2.[Br-],0.9,
COc1cc2c(cc1OC)-c1cc3ccc(OC)c(OC)c3c[n+]1CC2.[I-],0.8,
COc1ccc2cc3[n+](cc2c1OC)CCc1cc(OCc2ccccc2)c(OCc2ccccc2)cc1-3.[Br-],1,
CCOc1cc2c(cc1O)-c1cc3ccc(OC)c(OC)c3c[n+]1CC2.[Br-],0.9,
COc1ccc2c(c1OC)C[N+]1(C)CCc3cc4c(cc3C1C2)OCO4.[I-] (stereo unspecified),1.1,
CCC[N+]12CCc3cc4c(cc3C1Cc1ccc(OC)c(OC)c1C2)OCO4.[I-] (stereo unspecified),1.2,
COc1ccc2c(Cc3ccccc3)c3[n+](cc2c1OC)CCc1cc2c(cc1-3)OCO2.[Br-],1.4,
COc1ccc2cc3[n+](cc2c1OC)CCc1cc2c(cc1-3)OCO2.[Cl-] [BERBERINE CHLORIDE],2.2,Activity (Bel-7402): Active; Activity (HepG2 [2]): Active; Activity (Rattus norvegicus [3]): 27.4%; Activity (Rattus norvegicus [4]): 31.6%; Activity (Rattus norvegicus [5]): tde; Activity (Rattus norvegicus [6]): tde; Activity (Rattus norvegicus [7]): inactive; Activity (Mus musculus [8]): 16.7%; Activity (Mus musculus [9]): 23.9%; half-life [10]: 2.94 h
CCCCCCc1c2[n+](cc3cc(OC)c(OC)cc13)CCc1cc3c(cc1-2)OCO3.[Cl-],1.1,
